Converted amounts (≈) assume the structure as drawn. The source made the active and inactive calls. No cut-off for these calls is given here.
How the values were obtained:
[1] = Inhibition of sheep brain tubulin polymerization assessed as reduction of microtubule assembly after 30 mins by UV-visible spectrophotometry
MCF7 [2] = experiment: Cytotoxicity against human MCF7 cells after 48 hrs by MTT assay; format: functional, cell-based; conditions: MCF7, 48 h
Method in brief: (§1)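 Log-phase cells harvested by trypsinization, seeded 24 h, then exposed to a range of compound concentrations for 48 h; etoposide positive and DMSO negative controls, final DMSO below 2%. Cells kept at 37 °C, 5% CO2, humidified. MTT formazan absorbance read; % inhibition = (Abs control − Abs treated)/Abs control × 100; IC50 from concentration–response curves by regression.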

MRC5 [3] = experiment: Selectivity index, ratio of IC50 for human MRC5 cells to IC50 for human MDA-MB-231 cells; format: functional
Method in brief: (§2)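 Ratio of IC50 in non-tumoral MRC-5 cells to IC50 in the cancer line, both from the 48 h MTT assay.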

MCF7 [4] = experiment: Induction of apoptosis in human MCF7 cells assessed as early apoptotic cells at IC50 using annexin V-PE/7-AAD double staining by flow cytometry (reference value: 4.88%); format: functional
T47D [5] = experiment: Cytotoxicity against human T47D cells after 48 hrs by MTT assay; format: functional, cell-based
Method in brief: as §1

MCF7 [6] = experiment: Induction of apoptosis in human MCF7 cells assessed as late apoptotic cells at IC50 using annexin V-PE/7-AAD double staining by flow cytometry (reference value: 0.12%); format: functional
MCF7 [7] = experiment: Induction of apoptosis in human MCF7 cells at IC50 after 24 hrs by acridine orange/ethidium bromide staining test; format: functional, cell-based
MCF7 [8] = experiment: Induction of apoptosis in human MCF7 cells assessed as viable cells at IC50 using annexin V-PE/7-AAD double staining by flow cytometry (reference value: 95%); format: functional
MRC5 [9] = experiment: Selectivity index, ratio of IC50 for human MRC5 cells to IC50 for human T47D cells; format: functional
Method in brief: as §2

MCF7 [10] = experiment: Induction of apoptosis in human MCF7 cells assessed as necrotic cells at IC50 using annexin V-PE/7-AAD double staining by flow cytometry (reference value: 0%); format: functional
MCF7 [11] = experiment: Selectivity index, ratio of IC50 for human MRC5 cells to IC50 for human MCF7 cells; format: functional
Method in brief: as §2

MRC5 [12] = experiment: Cytotoxicity against human MRC5 cells after 48 hrs by MTT assay; format: cell-based; conditions: MRC5, 48 h
Method in brief: as §1

Ovis aries = organism: Ovis aries; experiment: Inhibition of sheep brain tubulin polymerization assessed as reduction of microtubule assembly
MDA-MB-231 = experiment: Cytotoxicity against human MDA-MB-231 cells after 48 hrs by MTT assay; format: functional, cell-based; conditions: MDA-MB-231, 48 h
Method in brief: as §1

T47D [13] = experiment: Induction of apoptosis in human T47D cells at IC50 after 24 hrs by acridine orange/ethidium bromide staining test; format: functional, cell-based

SMILES	IC50 (MCF7 [2])	IC50 (T47D [5])	IC50 (MDA-MB-231)	also measured
COc1cc(-n2c(-c3ccc(C)cc3)csc2=S)cc(OC)c1OC	19.7 µg/mL (≈ 52.7 µM)	16.3 µg/mL (≈ 43.6 µM)	11.8 µg/mL (≈ 31.6 µM)	pIC50 [1]: 4.14; Ratio IC50 (MRC5 [3]): >5; Activity (MCF7 [4]): 66.47%; Activity (MCF7 [6]): 0.26%; Activity (MCF7 [7]): Active; Activity (MCF7 [8]): 33.24%; Ratio IC50 (MRC5 [9]): >5; Activity (MCF7 [10]): 0.02%; Ratio IC50 (MCF7 [11]): >5; IC50 (MRC5 [12]): > 100 µg/mL; inhibition (Ovis aries): Dose-dependent effect; Activity (T47D [13]): Active
COc1cc([C@@H]2c3cc4c(cc3[C@@H](O[C@@H]3O[C@@H]5CO[C@@H](C)O[C@H]5[C@H](O)[C@H]3O)[C@H]3COC(=O)[C@H]23)OCO4)cc(OC)c1O [ETOPOSIDE]	9.4 µg/mL (≈ 16 µM)	8.2 µg/mL (≈ 13.9 µM)	7.2 µg/mL (≈ 12.2 µM)	Activity (MCF7 [4]): 16.6%; Activity (MCF7 [6]): 0.01%; Activity (MCF7 [8]): 83.39%; Activity (MCF7 [10]): 0%
COc1cc(-n2c(-c3ccc(F)cc3)csc2=S)cc(OC)c1OC	38.5 µg/mL (≈ 102 µM)	38.9 µg/mL (≈ 103 µM)	19.5 µg/mL (≈ 51.7 µM)	–
COc1ccc(-c2csc(=S)n2-c2cc(OC)c(OC)c(OC)c2)cc1	> 100 µg/mL	> 100 µg/mL	53.8 µg/mL (≈ 138 µM)	–
COc1ccc(-n2c(-c3ccccc3)csc2=S)cc1	88.5 µg/mL (≈ 296 µM)	23.2 µg/mL (≈ 77.5 µM)	36.8 µg/mL (≈ 123 µM)	–
COc1ccc(-n2c(-c3ccccc3)csc2=S)cc1OC	17.6 µg/mL (≈ 53.4 µM)	33.1 µg/mL (≈ 100 µM)	19.1 µg/mL (≈ 58 µM)	–
COc1cc(-n2c(-c3ccccc3)csc2=S)cc(OC)c1OC	> 100 µg/mL	31.6 µg/mL (≈ 87.9 µM)	52 µg/mL (≈ 145 µM)	–
COc1cc(-n2c(-c3ccc(Cl)cc3)csc2=S)cc(OC)c1OC	> 100 µg/mL	> 100 µg/mL	> 100 µg/mL	–
COc1cc(-n2c(-c3ccc(O)c(O)c3)csc2=S)cc(OC)c1OC	> 100 µg/mL	24.9 µg/mL (≈ 63.6 µM)	29.8 µg/mL (≈ 76.1 µM)	–
COc1cc(-n2c(-c3ccc(Br)cc3)csc2=S)cc(OC)c1OC	> 100 µg/mL	> 100 µg/mL	58 µg/mL (≈ 132 µM)	–
COc1cc(N2C(=S)SCC2(O)c2ccc(Br)cc2)cc(OC)c1OC (racemic)	16.5 µg/mL (≈ 36.2 µM)	16.3 µg/mL (≈ 35.7 µM)	15.1 µg/mL (≈ 33.1 µM)	–
COc1cc(-n2c(-c3ccc(O)cc3)csc2=S)cc(OC)c1OC	35.1 µg/mL (≈ 93.5 µM)	26.4 µg/mL (≈ 70.3 µM)	22.9 µg/mL (≈ 61 µM)	–
COc1ccc(C(=O)CSC(=S)Nc2cc(OC)c(OC)c(OC)c2)cc1	18.6 µg/mL (≈ 45.6 µM)	29.9 µg/mL (≈ 73.4 µM)	16.4 µg/mL (≈ 40.2 µM)	–
COc1cc(-n2c(-c3ccc(Cl)cc3Cl)csc2=S)cc(OC)c1OC	23.6 µg/mL (≈ 55.1 µM)	43.4 µg/mL (≈ 101 µM)	49 µg/mL (≈ 114 µM)	–
COc1cc(N2C(=S)SCC2(O)c2ccc(Cl)cc2Cl)cc(OC)c1OC (racemic)	9.6 µg/mL (≈ 21.5 µM)	16.9 µg/mL (≈ 37.9 µM)	14.5 µg/mL (≈ 32.5 µM)	Activity (MCF7 [4]): 51.67%; Activity (MCF7 [6]): 0.02%; Activity (MCF7 [7]): Active; Activity (MCF7 [8]): 48.32%; Activity (MCF7 [10]): 0%; IC50 (MRC5 [12]): 47.3 µg/mL (≈ 106 µM); Activity (T47D [13]): Active
COc1cc(-n2c(-c3ccc(-c4ccccc4)cc3)csc2=S)cc(OC)c1OC	45.3 µg/mL (≈ 104 µM)	> 100 µg/mL	> 100 µg/mL	–
